Results on two compounds are retold here after publication PMC4304477 (Journal of the American Chemical Society, 2014).

One test has as its system PBPs, including PBP4. As to conditions: background statement, no reference given; cited from earlier work.
Test [1] concerns AmpC β-lactamase production. The note with it: background statement, no reference given; cited from earlier work.
Another test relates to P. aeruginosa PBP4. Format: biochemical. In a few lines:
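His-tagged P. aeruginosa PBP4 (residues 23–476) was expressed in E. coli Lemo21(DE3), passed twice over a chelating column and dialysed into 50 mM Tris pH 7.6, 0.5 M NaCl. It was used within 5 days and quantified by A280 (ε 62 005 M–1cm–1). Synthetic substrate at 0.125–5 mM was reacted in 50 mM Tris, 0.1 M NaCl, pH 7.6, 25 °C. After 30 min, one volume of 0.2% TFA was added. D-Ala-loss products were quantified by C18 HPLC against an internal standard to give steady-state kcat and Km.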

On to `CO[C@@]1(NC(=O)Cc2cccs2)C(=O)N2C(C(=O)O)=C(COC(N)=O)CS[C@@H]21` [cefoxitin], for which the PBP inhibition result in the test with PBPs, including PBP4 is reported as “inhibits PBPs, including PBP4”. In addition, the “AmpC β-lactamase induction” value in test [1] is “a high inducer of AmpC β-lactamase production”.
With “NAM-L-Ala-D-γ-Glu-meso-DAP-D-Ala-D-Ala [Compound 18]”, the “kcat comparison in words” value in the test with P. aeruginosa PBP4 (18 vs 19, pH 7.6, 25 °C) was “slightly higher than for 19”. In the test on P. aeruginosa PBP4 (PBP4, t = 30 min, LC/MS TIC, comparison with authentic synthetic 31), the turnover product entry was “This new peak was proven to be compound 31”.
